Reference: ChEMBL document CHEMBL1128440 (J Med Chem, 1995)

Assays:
Rattus norvegicus [1] = organism: Rattus norvegicus; test: Tissue biodistribution into estrogen-primed immature female rat muscle at 1 hr time interval; format: ADME, organism-based; conditions: in vivo
In short: (§1)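 Immature female Sprague-Dawley rats (25 days old, ≈50 g, five per time point) primed with estradiol, 5 μg sc daily for 2 days in 50% ethanol/sunflower seed oil, used 24 h after the last injection. The 18F-labeled ligand was given iv by tail vein in 10% ethanol/saline. Decapitated at 1 or 3 h; blood and organs weighed and gamma-counted. Reported as %ID/g ± SD, n = 5.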

Rattus norvegicus [2] = organism: Rattus norvegicus; test: Tissue biodistribution into estrogen-primed immature female rat kidney at 1 hr time interval; format: ADME, organism-based; conditions: in vivo; in short: as §1
Rattus norvegicus [3] = organism: Rattus norvegicus; test: Tissue biodistribution into estrogen-primed immature female rat liver at 1 hr time interval; format: ADME, organism-based; conditions: in vivo; in short: as §1
Rattus norvegicus [4] = organism: Rattus norvegicus; test: Tissue biodistribution into estrogen-primed immature female rat lung at 1 hr time interval; format: ADME, organism-based; conditions: in vivo; in short: as §1
Rattus norvegicus [5] = organism: Rattus norvegicus; test: Tissue biodistribution into estrogen-primed immature female rat ovaries at 1 hr time interval; format: ADME, organism-based, Female gonad; conditions: in vivo; in short: as §1
Rattus norvegicus [6] = organism: Rattus norvegicus; test: Tissue biodistribution into estrogen-primed immature female rat uterus at 1 hr time interval; format: ADME, organism-based; conditions: in vivo; in short: as §1
Rattus norvegicus [7] = organism: Rattus norvegicus; test: Tissue biodistribution into estrogen-primed immature female rat uterus/blood at 1 hr time interval; format: ADME, organism-based; conditions: in vivo; in short: as §1
Rattus norvegicus [8] = organism: Rattus norvegicus; test: Tissue biodistribution into estrogen-primed immature female rat fat at 1 hr time interval; format: ADME, organism-based, Adipose tissue; conditions: in vivo; in short: as §1
Rattus norvegicus [9] = organism: Rattus norvegicus; test: Tissue biodistribution into estrogen-primed immature female rat uterus/muscle at 1 hr time interval; format: ADME, organism-based; conditions: in vivo
Rattus norvegicus [10] = organism: Rattus norvegicus; test: Tissue biodistribution into estrogen-primed immature female rat blood at 1 hr time interval; format: ADME, organism-based; conditions: in vivo; in short: as §1
Rattus norvegicus [11] = organism: Rattus norvegicus; test: Tissue biodistribution into estrogen-primed immature female rat bone at 1 hr time interval; format: ADME, organism-based, Bone element; conditions: in vivo; in short: as §1
Rattus norvegicus [12] = organism: Rattus norvegicus; test: Tissue biodistribution into estrogen-primed immature female rat brain at 1 hr time interval; format: ADME, organism-based; conditions: in vivo; in short: as §1
[13] = molecular target: T1, Progesterone receptor (Homo sapiens) (UniProt P06401); test: Binding selectivity index as the ratio of RBA value to that of NSB value.
T1 sequence (whole entry): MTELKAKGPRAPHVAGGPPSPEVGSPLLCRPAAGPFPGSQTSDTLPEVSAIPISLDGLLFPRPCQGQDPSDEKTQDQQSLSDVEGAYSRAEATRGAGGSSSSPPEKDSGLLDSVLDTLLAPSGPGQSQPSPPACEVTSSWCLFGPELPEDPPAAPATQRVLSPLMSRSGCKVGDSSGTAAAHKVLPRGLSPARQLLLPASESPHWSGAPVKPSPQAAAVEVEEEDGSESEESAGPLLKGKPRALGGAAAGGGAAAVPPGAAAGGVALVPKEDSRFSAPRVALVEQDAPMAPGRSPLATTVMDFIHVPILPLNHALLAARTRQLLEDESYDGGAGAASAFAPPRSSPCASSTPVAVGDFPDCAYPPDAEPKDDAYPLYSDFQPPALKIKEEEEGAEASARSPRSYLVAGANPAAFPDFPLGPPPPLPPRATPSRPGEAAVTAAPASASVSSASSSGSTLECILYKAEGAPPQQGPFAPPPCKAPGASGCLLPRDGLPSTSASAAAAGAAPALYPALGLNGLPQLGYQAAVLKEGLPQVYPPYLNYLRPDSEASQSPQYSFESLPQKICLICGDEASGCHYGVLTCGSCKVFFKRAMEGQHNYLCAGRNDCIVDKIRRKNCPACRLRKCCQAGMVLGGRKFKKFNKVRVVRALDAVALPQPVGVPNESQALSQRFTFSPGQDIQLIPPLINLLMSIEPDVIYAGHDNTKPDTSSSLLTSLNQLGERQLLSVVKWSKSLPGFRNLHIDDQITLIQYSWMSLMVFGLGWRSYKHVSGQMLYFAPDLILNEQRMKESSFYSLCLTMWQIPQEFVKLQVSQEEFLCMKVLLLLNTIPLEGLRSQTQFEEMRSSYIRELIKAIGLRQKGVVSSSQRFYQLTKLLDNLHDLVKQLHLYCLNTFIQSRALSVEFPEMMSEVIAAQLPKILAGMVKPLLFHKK
In short: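 BSI calculated as the ratio of RBA to NSB.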

[14] = molecular target: T1, Progesterone receptor (Homo sapiens); test: Nonspecific binding affinity against progesterone receptor was estimated relative to compound R5020
[15] = molecular target: T1, Progesterone receptor (Homo sapiens); test: Relative binding affinity against progesterone receptor at 0 degree Celsius determined in a competitive radiometric binding assay (R5020=100%).
In short: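 Competitive radiometric binding at 0 °C against tritium-labeled R5020 as the standard (RBA = 100). Values are the average of two experiments.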

Injected dose/g (Rattus norvegicus [1]): 0.82%
Injected dose/g (Rattus norvegicus [2]): 2.18%
Injected dose/g (Rattus norvegicus [3]): 3.41%
Injected dose/g (Rattus norvegicus [4]): 1.3%
Injected dose/g (Rattus norvegicus [5]): 3.93%
Injected dose/g (Rattus norvegicus [6]): 3.08%
Uterus to blood concentration ratio (Rattus norvegicus [7]): 6.59%
Injected dose/g (Rattus norvegicus [8]): 5.76%
Uterus to muscle uptake ratio (Rattus norvegicus [9]): 3.85%
Injected dose/g (Rattus norvegicus [10]): 0.47%
Injected dose/g (Rattus norvegicus [11]): 1.76%
Injected dose/g (Rattus norvegicus [12]): 0.56%
BSI [13]: 10
NSB [14]: 5.52
RBA [15]: 53
SMILES: CC(=O)[C@@]12O[C@](C)(c3ccc(F)cc3)O[C@@H]1CC1C3CCC4=CC(=O)CC[C@]4(C)C3CC[C@@]12C (stereo not given in full)
